SUMO1-SIM PPI: modulators of SUMO1 protein-protein interactions, primary screen, biochemical, uHTS; inhibition, % at 20 µM; SUMO1 binding to a labelled peptide, TR-FRET, 1 h; 360,000 tested, 0.33% active; Small ubiquitin-related modifier 1 (Homo sapiens), P63165; in the data active = inhibition above about 37%
Target sequence (P63165 whole entry, looked up): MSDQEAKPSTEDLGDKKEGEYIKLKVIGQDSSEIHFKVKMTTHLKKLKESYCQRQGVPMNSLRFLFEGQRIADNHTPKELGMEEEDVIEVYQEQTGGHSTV
NadD block: inhibitors of S. aureus NadD, primary screen, biochemical, colorimetric, uHTS; purified NadD enzyme, colorimetric absorbance read-out; inhibition, % at 20 µM; 360,000 tested, 0.78% active; AID 602399, 2012; in the data active = inhibition above about 26%
DNMT1 inh: human DNMT1 methyltransferase inhibitors, primary screen, biochemical, molecular beacon, fluorescence, HinP1I cleavage, uHTS. inhibition (reported as % activation of signal), % at 10 µM. 360,000 tested, 0.83% active. AID 588458, 2011; in the data active = inhibition above about 50%
STEP block: STEP phosphatase inhibitors, primary screen, biochemical, fluorescence intensity, uHTS; Tyrosine-protein phosphatase non-receptor type 5 (Homo sapiens), P54829; recombinant STEP, OMFP fluorogenic substrate; inhibition, % at 20 µM; 360,000 tested, 0.25% active; AID 588621, 2011;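 active = inhibition at 20 µM, scaled per plate between control wells, above about 37%, limit read from the data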;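 also: 0% = DMSO with enzyme and substrate and 100% = substrate only without enzyme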
Target sequence (P54829 whole entry, looked up): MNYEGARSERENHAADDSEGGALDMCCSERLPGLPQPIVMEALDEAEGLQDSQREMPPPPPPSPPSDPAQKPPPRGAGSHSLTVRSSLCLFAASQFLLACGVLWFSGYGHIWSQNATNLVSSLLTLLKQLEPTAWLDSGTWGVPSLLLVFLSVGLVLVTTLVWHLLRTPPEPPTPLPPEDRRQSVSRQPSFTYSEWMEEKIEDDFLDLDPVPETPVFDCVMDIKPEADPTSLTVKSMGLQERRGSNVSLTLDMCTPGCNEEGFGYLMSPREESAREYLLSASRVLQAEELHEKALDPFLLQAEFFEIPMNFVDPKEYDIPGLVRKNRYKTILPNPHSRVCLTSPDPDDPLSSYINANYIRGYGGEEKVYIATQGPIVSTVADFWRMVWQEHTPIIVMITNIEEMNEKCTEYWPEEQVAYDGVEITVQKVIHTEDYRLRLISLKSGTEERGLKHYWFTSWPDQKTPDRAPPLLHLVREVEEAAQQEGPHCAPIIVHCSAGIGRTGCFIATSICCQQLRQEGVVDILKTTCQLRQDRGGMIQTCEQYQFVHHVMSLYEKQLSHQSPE
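Assay system: isolated STEP enzyme. Buffer or medium: pH 6.0 Bis-Tris with DTT and Tween 20. Also added: fluorogenic phosphatase substrate OMFP at 25 µM final. Dosing: 20 µM, 1% DMSO. Timing: 20 min reaction, room temperature, in the dark. Measured by: fluorescence intensity, excitation 480 nm, emission 540 nm. Evaluation: normalized % inhibition.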
Scp1 inh: Scp-1 phosphatase inhibitors, primary screen, biochemical, colorimetric, uHTS; Carboxy-terminal domain RNA polymerase II polypeptide A small phosphatase 1 (Homo …; Recombinant Scp1, phosphopeptide, malachite green phosphate absorbance; AID 493091, 2011; 340,000 tested, 0.88% active; inhibition, % at 20 µM;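 active = inhibition above about 50% at 20 µM, limit read from the data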;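 also: plate controls were DMSO wells with enzyme for no effect and wells lacking enzyme for full effect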
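Incubation: 45 min enzyme reaction at room temperature / System: truncated SCP-1 phosphatase (76-261aa) / Reagent: Phospho 17-mer peptide substrate / Buffer or medium: Acidic Tris acetate buffer with magnesium and detergent / Signal: absorbance at 630 nm / Doses: one concentration, 20 µM, with 1.0% DMSO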
LMPTP inh: LMPTP phosphatase inhibitors, primary screen, biochemical, fluorescence intensity, uHTS; Low molecular weight phosphotyrosine protein phosphatase (Homo sapiens), P24666; recombinant LMPTP-A, OMFP fluorogenic substrate; inhibition, % at 20 µM; 360,000 tested, 0.22% active;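 active = compounds that cut the enzyme signal by at least half of the control window in the single-dose screen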;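 also: plate controls were DMSO wells with enzyme plus substrate for no effect and substrate without enzyme for full effect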
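Test system – LMPTP-A enzyme · Amount – LMPTP-A at 0.625 nM final in the reaction · Buffer or medium – Bis-Tris pH 6.0, DTT, detergent · Reagent – OMFP 400 µM · Doses – single 20 µM dose · Schedule – reaction 50 min, room temperature, dark · Detection – fluorescence intensity of OMFP turnover product · Evaluation – percent inhibition versus substrate-only and uninhibited controls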
Scp-1 conf: Scp-1 phosphatase inhibitors, retest, confirmation, biochemical, colorimetric, single concentration; recombinant SCP-1 catalytic domain, phosphate release, malachite green absorbance; AID 540281, 2011; shares compounds with Scp1 inh; inhibition, % at 20 µM; 2,500 tested, 61% active;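 also: plate controls were DMSO with enzyme for no effect and buffer wells lacking enzyme for full effect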
Scp-1 MG ctr: colorimetric readout interference by compounds, confirmation, artefact control for Scp-1 inhibitor project, biochemical, single concentration; 2,500 tested, under 10 active; shares compounds with Scp1 inh; Colorimetric interference counterscreen, malachite green absorbance 630 nm; apparent inhibition (interference), % at 20 µM;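 also: compounds added after enzyme reaction finished so only phosphate colour detection is probed; plate controls were DMSO wells with completed Scp-1 reaction for no effect and substrate wells lacking enzyme for full effect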
Scp-1 Tm shift: Scp-1 binding by thermal shift, confirmation, orthogonal assay for Scp-1 inhibitor project, biophysical, differential scanning fluorimetry | shares compounds with Scp1 inh | Recombinant SCP1, Sypro Orange thermal shift Tm | thermal shift relative to vanadate control, % at 40 µM | 1,500 tested, 25% active | AID 540329, 2011;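 active = substances whose mean melting-temperature shift, as a percentage of the reference inhibitor's shift, reaches about 5.3%, limit read from the data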;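 also: 0% = Tm of DMSO wells and 100% = Tm with sodium orthovanadate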
Beacon interf DR: spectral interference with molecular beacon fluorescence, dose response, artefact control for DNMT1 inhibitor project, biochemical, fluorescent molecular beacon. shares compounds with DNMT1 inh. spectral interference counter-screen. IC50, µM. 200 tested, under 10 active; call rule not given here
DNMT1 confirm: DNMT1 methyltransferase inhibitor retest, confirmation, biochemical, molecular beacon, fluorescence, single concentration; shares compounds with DNMT1 inh; DNMT1 molecular beacon HinP1I cleavage; inhibition, % at 10 µM; 2,300 tested, 8% active; AID 602385, 2012;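 active = average inhibition of at least 30% in the single-concentration confirmation test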
Beacon interf: shows spectral interference in the DNMT1 beacon assay; DNMT1 molecular beacon spectral interference counterscreen, fluorescence 485/520; shares compounds with DNMT1 inh; activation (fluorescence interference), % at 10 µM; 2,300 tested, 1% active;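 active = activation of at least 30% at 10 µM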;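 also: DNMT1 catalytic domain with a HinP1I cleavage step and a FAM/dabcyl DNA beacon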
Numbers without * were called inactive; x = no result given. In the library only some 2.3% were active in any assay of this set; here they are far more common.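 The calls were made as follows, unless noted: active = inhibition of at least 30% at 20 µM; inactive = the rest.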

SMILES | SUMO1-SIM PPI | NadD block | DNMT1 inh | STEP block | Scp1 inh | LMPTP inh | Scp-1 conf | Scp-1 MG ctr | Scp-1 Tm shift | others
Cc1cc(/C=C2\C(=O)NC(=O)N(c3ccc(Cl)cc3)C2=O)c(C)n1-c1cccc(C(=O)O)c1 | 19 | 5 | 74* | 13 | 52* | 1 | 51* | -4 | 6.9* | DNMT1 confirm=6;Beacon interf=0
COc1ccccc1/C=C1\C(=O)NC(=S)N(c2ccccc2)C1=O | 9 | 2 | -2 | 0 | 15 | -2 | x | x | x
CC(=O)c1ccc2c(c1)C1C(Cl)C(Sc3ccccc3[N+](=O)[O-])CC1C(C(=O)O)N2 (stereo not given) | 84* | 22 | 114* | 19 | 48 | 78* | x | x | x
COc1ccc(CN2C(=O)NC(=O)/C(=C\c3ccco3)C2=O)cc1 | 22 | 19 | 86* | 11 | 82* | 29 | 58* | -22 | 5.5* | Beacon interf DR=>99;DNMT1 confirm=28;Beacon interf=-5
CC(C)Cc1[nH]c(=O)c(C#N)c2c1CCC2 | 0 | 1 | -1 | 0 | 87* | 0 | -7 | -10 | x
C=CC1CN2CCC1CC2C(O)c1ccnc2ccccc12 (stereo not given) | 1 | -1 | 1 | -1 | -1 | 0 | x | x | x
CC(C)COC(=O)c1ccccc1C(=O)OCC(C)C | 3 | -9 | -3 | 1 | -10 | 2 | x | x | x
CCC1(NS(=O)(=O)c2ccc(N)cc2)C(=O)N(C)C(=O)N(C)C1=O | 0 | -2 | 4 | -4 | 5 | -1 | x | x | x
CCOc1cc(C=C2C(=O)NC(=S)NC2=O)ccc1O | -3 | 1 | -4 | -3 | 50 | 2 | 7 | -16 | x
CN1CCN(C(=O)COc2ccc(N(C)S(=O)(=O)c3ccc(F)cc3)cc2)CC1 | -1 | -9 | -1 | -3 | 68* | 0 | -10 | -11 | x
CCOC(=O)[C@]12Cc3cc(OC)ccc3[C@H]1N(Cc1ccccc1)C(=O)c1ccccc12 | 4 | -16 | 5 | 2 | -11 | 2 | x | x | x
O=C1NC(=O)N(c2ccc3c(c2)OCO3)C(=O)/C1=C\c1ccc(-c2ccccc2C(=O)O)o1 | 24 | 3 | 90* | 12 | 56* | 4 | 52* | -11 | 3 | DNMT1 confirm=8;Beacon interf=-1
COC(=O)C12CCc3cc(OC)ccc3C1=CC(=O)C2 (stereo not given) | -8 | -3 | 0 | 1 | x | 0 | x | x | x
C[N+]1(CC(COCc2ccccc2)OC(=O)Cc2ccccc2)CCOCC1 (stereo not given) | -4 | 17 | 11 | -1 | 112* | -1 | 89* | -4 | -3
O=[N+]([O-])c1cc(S(=O)(=O)c2ccc(O)c([N+](=O)[O-])c2)ccc1O | 33 | 2 | 41 | 2 | 56* | -3 | 61* | -8 | 17*
CC(C)C1CN1CC(O)Cn1ccnc1[N+](=O)[O-] (stereo not given) | -17 | 0 | -2 | 0 | x | -1 | x | x | x
CCOc1cccc(N2C(=O)/C(=C/c3ccco3)C(=O)NC2=S)c1 | 56* | 9 | 98* | 56* | 74* | 34 | 70* | -11 | 6.4* | Beacon interf DR=>99;DNMT1 confirm=80*;Beacon interf=0
C[N+](C)(C)c1ccccc1 | 0 | 3 | -1 | -3 | 52* | -1 | 17 | -11 | x
COc1ccccc1N1C(=O)NC(=O)/C(=C/c2ccc([N+](=O)[O-])s2)C1=O | x | x | x | x | 0 | x | x | x | x
O=C1NC(=O)N(CCc2ccc(F)cc2)C(=O)/C1=C/c1ccco1 | 80* | 34* | 98* | 48* | 92* | 66* | 66* | -16 | -1 | DNMT1 confirm=5;Beacon interf=0
Cc1cc(/C=C2\C(=O)NC(=O)N(c3ccc(Br)cc3)C2=O)c(C)n1-c1cc(C(=O)O)cc(C(=O)O)c1 | 28 | -1 | 83* | 6 | 60* | 5 | 42* | -16 | -1 | DNMT1 confirm=3;Beacon interf=-4
CCCC[N+]12CCC(CC1)C(=C(c1ccccc1)c1ccccc1)C2 | 2 | 19 | 2 | 1 | 98* | 0 | 86* | -7 | 0
COc1ccc2c3c([nH]c2c1)C(C)=NCC3 | -30 | -9 | -14 | -7 | -11 | 2 | x | x | x
C=CCN1C(=O)NC(=O)/C(=C\c2ccc(-c3ccccc3[N+](=O)[O-])o2)C1=O | -10 | 23 | 4 | 3 | 12 | 0 | x | x | x
O=C1C=CC(=O)C2C1C1(Cl)C(Cl)=C(Cl)C2(Cl)C1(Cl)Cl (stereo not given) | 8 | -5 | -37 | -3 | -16 | 1 | x | x | x
O=[N+]([O-])c1cccc(O)c1 | -14 | 1 | 0 | -2 | -3 | -2 | x | x | x
CCN(CC)P(c1n(C)cc[n+]1C)N(CC)CC | -1 | 19 | 3 | 4 | 99* | 0 | 83* | -11 | -26
Cc1cc(/C=C2/C(=O)NC(=O)N(c3ccc(Br)cc3)C2=O)c(C)n1C | -8 | 11 | -4 | -1 | -5 | 1 | x | x | x
Cc1cc2c(cc1C)NP(=S)(c1ccccc1)N2 | 1 | 1 | -5 | 0 | -10 | 2 | x | x | x
